Laboratory results from article PMC6542785 (Acta Pharmaceutica Sinica. B, 2018).

Assays:
Format in all cases: cell-based, human
[1] = test system: mitochondria of HeLa cells; assay: Mitochondria targeting, quantification in isolated mitochondria; details: 10 μg/mL Dox equivalent, flow cytometry, n=3
In short: (§1)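 HeLa cells (DMEM) or MCF-7 cells (RPMI-1640), both with 10% FBS, grown at 37 °C, 5% CO2 and treated in 12-well plates with test compound (10 μg/mL Dox equivalent). Collected into mitochondria extraction reagent on ice for 10 min, then homogenised. Spun at 600×g for 10 min; supernatant spun at 11,000×g for 10 min. Pelleted mitochondria analysed for Dox by flow cytometry.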

[2] = test system: mitochondria of MCF-7 cells; assay: as above; details: 10 μg/mL Dox equivalent, flow cytometry, n=3
In short: as §1

MCF-7/ADR cells = assay: Dox efflux assay
In short: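 MCF-7/ADR and MCF-7 cells, in RPMI-1640 with 10% FBS and penicillin/streptomycin (1 μg/mL doxorubicin added to maintain the ADR line), loaded with test compound (10 µg/mL Dox equivalent) for 4 h. Washed, then chased in fresh drug-free medium for 2 or 4 h at 37 °C. Collected and PBS-washed; retained Dox read by flow cytometry. Efflux ratio from retained versus initial uptake; mean ± SD, n=3.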

In the case of `COc1cccc2c1C(=O)c1c(O)c3c(c(O)c1C2=O)C[C@@](O)(C(=O)CO)C[C@@H]3O[C@H]1C[C@H](N)[C@H](O)[C@H](C)O1` [Dox, doxorubicin], the mitochondria distribution [1] was under 5%, the mitochondria distribution [2] was under 5% and the “Dox efflux rate in MCF-7/ADR, fold higher than in MCF-7 cells” value (MCF-7/ADR cells; 2 h in drug-free medium after 4 h loading) was 1.74 fold. For the same molecule, the “Dox efflux rate in MCF-7/ADR, fold higher than in MCF-7 cells” value (MCF-7/ADR cells; 4 h in drug-free medium after 4 h loading) was 2.08 fold.
